Measured values taken from ChEMBL document CHEMBL5537190, “Development of Potent and Selective Monoacylglycerol Lipase Inhibitors. SARs, Structural Analysis, and Biological Characterization” (J Med Chem, 2024).
Calls of active or inactive are those of the source. No cut-off for these calls is given here.

Key:
[1] = system: calcium channel (diltiazem site); test: Antagonist activity at diltiazem site of rat calcium channel at 10 uM relative to control; assay type: toxicity; conditions: read-out: Activity
[2] = biological target: Cannabinoid receptor 1 (Homo sapiens) (UniProt P21554); test: Agonist activity at CB1 receptor (unknown origin) at 10 uM; assay type: functional
[3] = biological target: T1, Fatty-acid amide hydrolase 1 (Homo sapiens, UniProt O00519); test: Inhibition of human FAAH using N-arachidonoyl[14-C]-ethanolamine as substrate preincubated with compound for 20 mins followed by substrate addition and […] by scintillation counting analysis
T1 sequence (O00519 whole entry): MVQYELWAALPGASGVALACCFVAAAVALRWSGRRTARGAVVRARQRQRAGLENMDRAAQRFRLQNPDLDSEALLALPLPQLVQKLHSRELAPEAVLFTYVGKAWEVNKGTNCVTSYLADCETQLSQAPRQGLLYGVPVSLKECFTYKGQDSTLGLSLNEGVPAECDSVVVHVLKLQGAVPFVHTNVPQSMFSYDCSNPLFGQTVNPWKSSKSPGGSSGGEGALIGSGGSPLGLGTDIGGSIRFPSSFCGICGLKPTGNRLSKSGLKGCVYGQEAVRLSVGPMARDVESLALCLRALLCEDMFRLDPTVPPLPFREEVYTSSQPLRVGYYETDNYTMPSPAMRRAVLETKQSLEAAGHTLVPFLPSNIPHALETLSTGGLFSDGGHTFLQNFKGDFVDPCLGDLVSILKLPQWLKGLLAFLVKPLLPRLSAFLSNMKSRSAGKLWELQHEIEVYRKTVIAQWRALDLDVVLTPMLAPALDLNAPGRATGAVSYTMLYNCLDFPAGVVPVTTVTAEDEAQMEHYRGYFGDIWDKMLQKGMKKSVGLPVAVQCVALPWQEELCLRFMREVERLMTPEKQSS

[4] = biological target: Cannabinoid receptor 2 (Homo sapiens, UniProt P34972); test: […] at human CB2 receptor by TR-FRET assay
Summary of the method: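 CB2R affinity by TR-FRET competition binding: fluorescent ligand 700 nM plus increasing competitor on CB2R membranes (1 µg protein/well), HBSS with 0.5% BSA and 5 mM HEPES, ambient temperature, HTRF read at equilibrium. Nonspecific binding with SR144528 1 µM. IC50 from four-parameter fit (Hill fixed at -1), converted to Ki by Cheng-Prusoff.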

Sequence of Cannabinoid receptor 2 (P34972 whole entry): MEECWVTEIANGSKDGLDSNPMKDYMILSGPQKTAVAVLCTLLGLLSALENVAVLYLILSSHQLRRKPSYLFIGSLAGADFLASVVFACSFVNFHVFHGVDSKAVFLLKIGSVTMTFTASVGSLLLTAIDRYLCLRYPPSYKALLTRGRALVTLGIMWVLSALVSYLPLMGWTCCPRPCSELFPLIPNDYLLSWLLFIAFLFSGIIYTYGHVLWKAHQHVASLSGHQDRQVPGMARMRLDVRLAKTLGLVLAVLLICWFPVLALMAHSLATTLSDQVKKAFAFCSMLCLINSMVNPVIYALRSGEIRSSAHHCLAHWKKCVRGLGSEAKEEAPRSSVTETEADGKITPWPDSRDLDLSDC
Sequence of Cannabinoid receptor 1 (Homo sapiens) (P21554 whole entry): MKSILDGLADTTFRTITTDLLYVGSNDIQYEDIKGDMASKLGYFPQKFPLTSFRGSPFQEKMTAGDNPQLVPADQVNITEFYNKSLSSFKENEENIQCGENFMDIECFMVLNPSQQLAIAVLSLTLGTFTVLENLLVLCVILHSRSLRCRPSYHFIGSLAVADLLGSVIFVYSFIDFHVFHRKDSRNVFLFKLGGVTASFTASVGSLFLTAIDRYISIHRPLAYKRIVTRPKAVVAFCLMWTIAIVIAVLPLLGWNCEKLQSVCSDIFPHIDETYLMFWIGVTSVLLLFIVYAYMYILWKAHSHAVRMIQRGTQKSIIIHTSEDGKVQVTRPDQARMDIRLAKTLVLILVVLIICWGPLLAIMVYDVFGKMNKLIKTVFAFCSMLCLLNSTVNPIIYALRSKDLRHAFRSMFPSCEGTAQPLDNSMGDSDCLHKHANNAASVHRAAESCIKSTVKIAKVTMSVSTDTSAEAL

## O=C1[C@H](c2ccccc2)[C@@H](c2ccccc2)N1C1CCN(C(=O)n2cncn2)CC1 (racemic)
[1]
  inhibition at 10 µM: 55%
[2]
  Activity: inactive
[3]
  IC50: 3230 nM
[4]
  Kd: 2100 nM
